This note sets out measurements from ChEMBL document CHEMBL1124924, “Aromatic thiazole derivatives: structurally novel and selective serotonin-3 receptor antagonists” (J Med Chem, 1990).

Structures are written as SMILES.

Experiment [1] concerns Rattus norvegicus. In words: Percent response to 100 ug/kg serotonin was determined as blockade of serotonin-induced bradycardia in anesthetized rat. The experiment is classed as functional. In short, it runs like this: (§1)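 Rat von Bezold–Jarisch reflex, read as blockade of serotonin-induced bradycardia. Test compound and serotonin were both given iv through a cannula in the right femoral vein.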

For experiment [2], the system named is Rattus norvegicus. The experiment is described as follows: (§2) Percent inhibition of serotonin-induced B-J reflex (Bezold-Jarisch reflex)in the right femoral vein of rat at a dose of 2 ug/kg. The experiment is classed as functional. In outline: (§3)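 Rats given test compound and serotonin intravenously through a cannula in the right femoral vein. Von Bezold-Jarisch reflex read as blockade of serotonin-induced bradycardia. Otherwise run by a previously published procedure.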

Experiment [3] relates to Rattus norvegicus. The experiment is described as follows: Percent inhibition of serotonin-induced B-J reflex (Bezold-Jarisch reflex)in the right femoral vein of rat at a dose of 20 ug/kg. The experiment is classed as functional. In outline: as §1
The target of experiment [4] is T1, Serotonin 3 (5-HT3) receptor (Rattus norvegicus, UniProt P35563+Q9JJ16).
T1 sequence (P35563 whole entry): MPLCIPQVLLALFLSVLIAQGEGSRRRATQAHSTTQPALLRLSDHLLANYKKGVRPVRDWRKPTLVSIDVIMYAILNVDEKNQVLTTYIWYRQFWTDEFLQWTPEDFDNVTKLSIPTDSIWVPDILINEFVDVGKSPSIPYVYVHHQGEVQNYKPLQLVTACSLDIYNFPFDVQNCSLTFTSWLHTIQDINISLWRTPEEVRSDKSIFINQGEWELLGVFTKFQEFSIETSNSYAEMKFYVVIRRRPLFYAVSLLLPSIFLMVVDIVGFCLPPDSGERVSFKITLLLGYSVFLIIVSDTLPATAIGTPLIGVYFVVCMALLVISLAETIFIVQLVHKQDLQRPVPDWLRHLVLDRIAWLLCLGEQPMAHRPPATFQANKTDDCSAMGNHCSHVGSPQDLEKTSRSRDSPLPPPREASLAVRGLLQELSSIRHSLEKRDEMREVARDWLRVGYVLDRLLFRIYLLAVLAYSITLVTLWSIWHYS
T1 sequence (Q9JJ16 whole entry): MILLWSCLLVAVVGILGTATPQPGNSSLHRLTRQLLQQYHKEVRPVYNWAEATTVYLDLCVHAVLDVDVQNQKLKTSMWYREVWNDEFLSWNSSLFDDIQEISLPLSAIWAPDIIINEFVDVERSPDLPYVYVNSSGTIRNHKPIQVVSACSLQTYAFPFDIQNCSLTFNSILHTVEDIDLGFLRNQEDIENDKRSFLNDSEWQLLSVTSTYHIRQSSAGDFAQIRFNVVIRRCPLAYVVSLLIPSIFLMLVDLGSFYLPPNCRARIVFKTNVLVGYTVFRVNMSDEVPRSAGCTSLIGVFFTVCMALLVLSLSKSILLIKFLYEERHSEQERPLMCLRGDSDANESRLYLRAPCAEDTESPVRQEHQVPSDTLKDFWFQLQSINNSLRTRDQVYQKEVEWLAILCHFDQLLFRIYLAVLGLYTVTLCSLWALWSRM
In words: In vitro displacement of [3H]ICS-205-930 from 5-hydroxytryptamine 3 receptor in cultured NG-108-15 […] cells. For orientation: Loss of bound radioactivity is the signal in a displacement assay; it reports binding, not function.

Experiment [5] concerns Rattus norvegicus. The experiment is described as §2. The class given is functional. In short, it runs like this:
as §1
The source holds these as a separate data set.

The subject of experiment [6] is Rattus norvegicus. The experiment is described as follows: Percent inhibition of serotonin-induced B-J reflex (Bezold-Jarisch reflex)in the right femoral vein of rat at a dose of 1 mg/kg po. The experiment is classed as functional.
The subject of experiment [7] is Rattus norvegicus. In words: (§4) Percent inhibition of serotonin-induced B-J reflex (Bezold-Jarisch reflex)in the right femoral vein of rat at a dose of 100 ug/kg. The experiment is classed as functional. In short, it runs like this: as §3
The test system of experiment [8] is Rattus norvegicus. The description is as §4. The class given is functional. In outline:
as §1
The source holds these as a separate data set.

In experiment [9] the test system is Rattus norvegicus. In words: Percent inhibition of serotonin-induced B-J reflex (Bezold-Jarisch reflex)in the right femoral vein of rat at a dose of 50 ug/kg. The class given is functional. In outline:
as §3

For experiment [10], the system named is Rattus norvegicus. The experiment is described as follows: Percent inhibition of serotonin-induced B-J reflex (Bezold-Jarisch reflex)in the right femoral vein of rat at a dose of 10 ug/kg. The experiment is classed as functional. In short, it runs like this: as §3

One may read the inhibition in vivo as how much of the control response was suppressed. On to `CN1[C@@H]2CC[C@H]1C[C@@H](OC(=O)c1c[nH]c3ccccc13)C2` [TROPISETRON], for which the Response with Rattus norvegicus [1] was determined as 0%. Testing at 0.002 mg/kg in the experiment with Rattus norvegicus [2] gave an inhibition in vivo of 76%.

A word on the Ki: it is a measure of affinity in units of concentration, obtained from inhibition or displacement. `N=C(N)NCc1nc(-c2c[nH]c3ccccc23)cs1` registered a Response in the experiment with Rattus norvegicus [1] of 60%. This molecule also yielded an inhibition in vivo at 0.02 mg/kg in the experiment with Rattus norvegicus [3] of 82%. The same molecule showed an inhibitory constant (Ki) in [4] of 3.3 nM. Further, in the experiment with Rattus norvegicus [5], the inhibition in vivo at 0.002 mg/kg is 51%. Moreover, in the experiment with Rattus norvegicus [6], the inhibition in vivo at 1 mg/kg was found to be 0%.

In turn, `c1ccc2c(-c3csc(Cc4c[nH]cn4)n3)c[nH]c2c1` had a Response with Rattus norvegicus [1] of 14%. Moreover, the affinity in experiment [4] corresponds to a Ki of 14.2 nM. In addition, the inhibition in vivo at 0.1 mg/kg in the experiment on Rattus norvegicus [7] was 63%.

In the experiment on Rattus norvegicus [1], `c1ccc(-c2csc(Cc3c[nH]cn3)n2)cc1` registered a Response of 80%. Also, in [4], affinity was put at a Ki of 0.99 nM. The same molecule had an inhibition in vivo at 0.002 mg/kg with Rattus norvegicus [2] of 41%.

With `Cc1nc(Cc2nc(-c3ccccc3)cs2)c[nH]1`, the Response with Rattus norvegicus [1] is reported as 0%. Also, in [4], the Ki turned out to be 226 nM. Moreover, at 0.1 mg/kg the inhibition in vivo with Rattus norvegicus [8] was 7%.

With `Cc1nccn1Cc1nc(-c2c[nH]c3ccccc23)cs1`, the Response in the experiment on Rattus norvegicus [1] was 0%. For the same molecule, the inhibition constant Ki in experiment [4] is above 1000 nM. Besides, 0.1 mg/kg produced 7% inhibition in vivo in the experiment with Rattus norvegicus [8].

As to `Cc1[nH]c2ccc(O)cc2c1CCN`, the Response in the experiment on Rattus norvegicus [1] amounted to 41%. The molecule also showed a Ki in [4] of 1220 nM. Also, the inhibition in vivo at 0.05 mg/kg with Rattus norvegicus [9] came out at 66%. The molecule further came in with an inhibition in vivo at 0.01 mg/kg in the experiment with Rattus norvegicus [10] of 23%.

Regarding `Cc1[nH]cnc1Cc1nc(-c2ccccc2)cs1`, the Response with Rattus norvegicus [1] is 0%. Also, the inhibition in vivo at 0.02 mg/kg with Rattus norvegicus [3] amounted to 86%. The molecule also displayed a Ki in experiment [4] of 1.5 nM. The molecule also displayed an inhibition in vivo at 0.002 mg/kg with Rattus norvegicus [2] of 11%. The inhibition in vivo at 1 mg/kg in the experiment with Rattus norvegicus [6] was 67%.

In turn, `Cc1[nH]cnc1Cc1nc(-c2c[nH]c3ccccc23)cs1` gave a Response in the experiment with Rattus norvegicus [1] of 0%. Besides, in [4], the Ki stood at 10.4 nM. The molecule further gave an inhibition in vivo at 0.1 mg/kg in the experiment on Rattus norvegicus [7] of 45%.

With `Cc1nccn1CC1CCc2c(c3ccccc3n2C)C1=O` (centres undefined) [ONDANSETRON], in the experiment with Rattus norvegicus [1], the Response worked out at 0%. For the same molecule, in the experiment with Rattus norvegicus [3], at 0.02 mg/kg the inhibition in vivo was 90%. The molecule further came in with an inhibition in vivo at 0.002 mg/kg with Rattus norvegicus [5] of 43%.
